Activity calls are given as the source filed them. The calls are words filed in the database; no cut-off is given here.
Experiments:
P2X purinoceptor 3 = target: T1, P2X purinoceptor 3 (Rattus norvegicus, UniProt P49654); test: Inhibition of inward ion current elicited by ATP was determined at recombinant P2X3 receptor expressed in Xenopus oocytes; assay type: functional, cell-based, Oocyte
T1 sequence (P49654 whole entry): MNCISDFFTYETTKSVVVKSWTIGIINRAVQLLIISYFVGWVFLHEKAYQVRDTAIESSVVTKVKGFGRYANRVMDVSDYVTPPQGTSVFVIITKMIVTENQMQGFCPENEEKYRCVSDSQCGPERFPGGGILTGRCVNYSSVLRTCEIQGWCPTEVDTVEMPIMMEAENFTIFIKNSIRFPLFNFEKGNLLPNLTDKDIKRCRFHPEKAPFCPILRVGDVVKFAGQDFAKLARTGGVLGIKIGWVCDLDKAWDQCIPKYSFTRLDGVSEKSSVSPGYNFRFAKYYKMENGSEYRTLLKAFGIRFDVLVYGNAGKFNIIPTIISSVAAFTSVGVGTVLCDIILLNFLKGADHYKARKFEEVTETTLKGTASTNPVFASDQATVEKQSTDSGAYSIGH

P2X purinoceptor 2 = target: T2, P2X purinoceptor 2 (Rattus norvegicus, UniProt P49653); test: Inhibition of inward ion current elicited by ATP at P2X2 receptor expressed in Xenopus oocytes; assay type: functional, cell-based, Oocyte
T2 sequence (P49653 whole entry): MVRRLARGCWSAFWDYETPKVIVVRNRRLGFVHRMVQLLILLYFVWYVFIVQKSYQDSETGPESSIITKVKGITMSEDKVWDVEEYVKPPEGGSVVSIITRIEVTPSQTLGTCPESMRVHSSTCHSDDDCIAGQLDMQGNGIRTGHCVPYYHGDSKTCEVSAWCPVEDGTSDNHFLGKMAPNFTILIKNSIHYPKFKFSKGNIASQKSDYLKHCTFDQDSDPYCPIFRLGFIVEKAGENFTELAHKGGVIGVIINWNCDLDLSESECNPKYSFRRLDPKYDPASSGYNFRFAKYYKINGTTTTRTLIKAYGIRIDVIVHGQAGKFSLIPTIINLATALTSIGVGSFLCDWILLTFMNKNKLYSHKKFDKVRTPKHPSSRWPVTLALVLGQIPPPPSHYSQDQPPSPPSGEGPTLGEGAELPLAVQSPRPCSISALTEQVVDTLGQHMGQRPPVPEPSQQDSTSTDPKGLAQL

P2X purinoceptor 1 = target: T3, P2X purinoceptor 1 (Rattus norvegicus, UniProt P47824); test: Inhibition of inward ion current elicited by ATP at P2X1 receptor expressed in Xenopus oocytes; assay type: functional, cell-based, Oocyte
T3 sequence (P47824 whole entry): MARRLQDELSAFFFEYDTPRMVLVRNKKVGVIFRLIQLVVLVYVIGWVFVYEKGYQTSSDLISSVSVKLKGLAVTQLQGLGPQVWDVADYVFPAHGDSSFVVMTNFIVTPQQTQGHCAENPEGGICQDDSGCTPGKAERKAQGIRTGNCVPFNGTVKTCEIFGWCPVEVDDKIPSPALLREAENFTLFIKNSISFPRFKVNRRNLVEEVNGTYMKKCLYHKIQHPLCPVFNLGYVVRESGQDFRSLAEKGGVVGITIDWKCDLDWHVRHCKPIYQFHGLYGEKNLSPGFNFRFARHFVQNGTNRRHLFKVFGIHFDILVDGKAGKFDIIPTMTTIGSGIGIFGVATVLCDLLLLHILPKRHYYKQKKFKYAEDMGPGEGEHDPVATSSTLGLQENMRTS

P2X purinoceptor 4 [1] = target: T4, P2X purinoceptor 4 (Rattus norvegicus, UniProt P51577); test: Inhibition of inward ion current elicited by ATP at rat P2X4 receptor (wild type); assay type: functional
T4 sequence (P51577 whole entry): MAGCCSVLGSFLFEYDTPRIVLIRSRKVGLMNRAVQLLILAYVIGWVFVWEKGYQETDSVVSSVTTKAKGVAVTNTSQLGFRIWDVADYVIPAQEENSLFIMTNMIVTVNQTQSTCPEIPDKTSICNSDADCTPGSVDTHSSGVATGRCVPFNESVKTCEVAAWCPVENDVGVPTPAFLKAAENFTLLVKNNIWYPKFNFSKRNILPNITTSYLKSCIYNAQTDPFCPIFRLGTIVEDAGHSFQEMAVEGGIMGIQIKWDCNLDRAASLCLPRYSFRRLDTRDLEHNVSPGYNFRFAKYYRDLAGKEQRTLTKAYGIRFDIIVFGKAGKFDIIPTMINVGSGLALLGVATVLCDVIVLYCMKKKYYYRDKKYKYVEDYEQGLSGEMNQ

P2X purinoceptor 6 [2] = target: T5, P2X purinoceptor 6 (Rattus norvegicus, UniProt P51579); test: Inhibition of inward ion current elicited by ATP at rat P2X6 receptor (wild type); assay type: functional
Target sequence in this assay (P51579 whole entry): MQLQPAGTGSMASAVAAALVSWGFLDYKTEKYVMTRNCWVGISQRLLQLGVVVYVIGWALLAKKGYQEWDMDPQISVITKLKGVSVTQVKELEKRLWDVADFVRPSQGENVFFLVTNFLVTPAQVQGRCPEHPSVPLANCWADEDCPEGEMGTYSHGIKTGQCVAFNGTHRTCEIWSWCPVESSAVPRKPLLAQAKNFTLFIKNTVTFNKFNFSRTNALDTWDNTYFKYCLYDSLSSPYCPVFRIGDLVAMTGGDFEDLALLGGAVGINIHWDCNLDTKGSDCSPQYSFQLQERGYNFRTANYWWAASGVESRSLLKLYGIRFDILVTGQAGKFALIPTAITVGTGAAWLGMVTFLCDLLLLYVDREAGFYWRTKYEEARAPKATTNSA

P2X purinoceptor 4 [3] = target: P2X purinoceptor 4 (Rattus norvegicus, UniProt P51577); test: Inhibition of inward ion current elicited by ATP at rat P2X4 receptor (mutant type); assay type: functional
P2Y purinoceptor 1 [4] = target: T6, P2Y purinoceptor 1 (Meleagris gallopavo, UniProt P49652); test: Inhibition of 10 nM 2-MeS-ADP-stimulated phospholipase C in turkey erythrocyte membranes using [3H]inositol; assay type: functional, cell membranes
T6 sequence (P49652 whole entry): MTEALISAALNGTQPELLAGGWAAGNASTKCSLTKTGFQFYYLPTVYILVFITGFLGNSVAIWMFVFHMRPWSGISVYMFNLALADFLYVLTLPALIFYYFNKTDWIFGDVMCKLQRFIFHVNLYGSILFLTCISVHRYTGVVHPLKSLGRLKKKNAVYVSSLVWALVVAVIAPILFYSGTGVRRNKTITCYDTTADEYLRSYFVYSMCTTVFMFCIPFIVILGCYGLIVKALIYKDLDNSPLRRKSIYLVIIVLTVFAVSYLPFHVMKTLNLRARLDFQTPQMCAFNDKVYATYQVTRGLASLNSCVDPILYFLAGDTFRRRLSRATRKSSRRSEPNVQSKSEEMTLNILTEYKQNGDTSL
Method in brief: (§1)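 Turkey erythrocytes labelled 18-24 h at 37 °C with 2-[³H]myo-inositol in inositol-free DMEM, then lysed hypotonically (5 mM sodium phosphate pH 7.4, 5 mM MgCl₂, 1 mM EGTA) to make ghosts. Ghosts were incubated 5 min at 30 °C in pH 7.0 Hepes/KCl buffer with 1 µM GTPγS and 10 nM 2-MeSADP. Total [³H]inositol phosphates were measured by anion-exchange chromatography; 3-8 independent determinations.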

P2X purinoceptor 6 [5] = target: T5, P2X purinoceptor 6; test: Inhibition of inward ion current elicited by ATP at rat P2X6 receptor (mutant type); assay type: functional
Target sequence in this assay (P51579 whole entry, looked up): as the sequence (P51579 whole entry) above

[6] = target: P2Y purinoceptor 1 (Meleagris gallopavo) (UniProt P49652); test: Inhibition of 10 nM 2-MeS-ADP-stimulated phospholipase C in turkey erythrocyte membranes using [3H]inositol; IA means inactive; assay type: functional, cell membranes; method in brief: as §1
Chain of P2Y purinoceptor 1 (Meleagris gallopavo) (P49652 whole entry): as the sequence (P49652 whole entry) above

[7] = target: T7, P2X purinoceptor 1 (Rattus norvegicus) (UniProt P47824); test: Inhibition of inward ion current elicited by ATP at P2X1 receptor expressed in Xenopus oocytes; IA means inactive; assay type: functional, cell-based; conditions: Oocyte
T7 sequence (whole entry): T3 sequence (P47824 whole entry)

[8] = target: T8, P2X purinoceptor 7 (Homo sapiens) (UniProt Q99572); test: Percentage inhibition of ATP-induced K+ efflux (cation free) in adherent HEK293 cells expressing human P2X7 receptor; assay type: functional, cell-based; conditions: concentration not given here
T8 sequence (whole entry): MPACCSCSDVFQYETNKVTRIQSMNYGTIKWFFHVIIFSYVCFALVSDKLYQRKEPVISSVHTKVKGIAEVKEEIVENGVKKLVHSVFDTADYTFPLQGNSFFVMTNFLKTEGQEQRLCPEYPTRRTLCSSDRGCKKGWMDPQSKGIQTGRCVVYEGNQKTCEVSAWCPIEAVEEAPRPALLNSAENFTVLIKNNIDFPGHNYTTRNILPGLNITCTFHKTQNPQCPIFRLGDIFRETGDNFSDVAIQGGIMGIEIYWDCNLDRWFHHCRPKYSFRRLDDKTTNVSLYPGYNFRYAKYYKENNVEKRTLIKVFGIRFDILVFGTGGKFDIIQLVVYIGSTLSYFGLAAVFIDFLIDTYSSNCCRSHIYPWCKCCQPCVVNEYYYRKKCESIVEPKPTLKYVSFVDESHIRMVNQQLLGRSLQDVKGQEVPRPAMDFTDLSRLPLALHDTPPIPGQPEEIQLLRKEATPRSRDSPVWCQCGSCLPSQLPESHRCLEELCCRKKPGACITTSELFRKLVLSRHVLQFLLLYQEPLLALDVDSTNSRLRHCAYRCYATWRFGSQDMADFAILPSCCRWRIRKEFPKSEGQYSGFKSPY
Method in brief: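 Adherent HEK293 cells stably expressing human P2X7, in divalent cation-free saline (no added MgCl₂ or CaCl₂; pH 7.5). Pretreated with 30 µM compound, then 3 mM ATP for 10 min at 37 °C. Residual cell K⁺ was extracted in 10% HNO₃ for 2 h and measured by atomic absorbance against untreated cells. n=3, each in duplicate.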

[9] = target: T8, P2X purinoceptor 7 (Homo sapiens); test: Percent inhibition of ATP-induced K+ efflux (ethidium influx) in suspended HEK293 cells expressing human P2X7 receptor; assay type: functional, cell-based; conditions: concentration not given here
Method in brief: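 Trypsinised HEK293 cells stably expressing human P2X7 were suspended in divalent cation-free saline in a stirred cuvette at 37 °C with 20 µM ethidium bromide. Cells were treated with 30 µM compound, then 300 µM ATP.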

[10] = target: T8, P2X purinoceptor 7 (Homo sapiens); test: Percent inhibition of ATP-induced K+ efflux (with cations) in adherent HEK293 cells expressing human P2X7 receptor; assay type: functional, cell-based; conditions: concentration not given here
Method in brief: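 Adherent HEK293 cells stably expressing human P2X7, grown to 90% confluence, in saline with 1 mM MgCl₂ and 1.5 mM CaCl₂ (pH 7.5). Pretreated with 30 µM compound, then 3 mM ATP for 10 min at 37 °C. Cell K⁺ was extracted in 10% HNO₃ for 2 h and read by atomic absorbance relative to untreated cells. n=3, each in duplicate.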

P2Y purinoceptor 1 [11] = target: T6, P2Y purinoceptor 1; test: Inhibition of 10 nM 2-MeS-ADP-stimulated phospholipase C in turkey erythrocyte membrane; assay type: functional, cell membranes; method in brief: as §1
[12] = target: T7, P2X purinoceptor 1 (Rattus norvegicus); test: Inhibition of inward ion current elicited by ATP at P2X1 receptor expressed in Xenopus oocytes at 10 uM; assay type: functional, cell-based; conditions: Oocyte

SMILES	IC50 (P2X purinoceptor 3)	IC50 (P2X purinoceptor 2)	IC50 (P2X purinoceptor 1)	IC50 (P2Y purinoceptor 1 [4])	inhibition [8]	inhibition [9]	inhibition [10]	also measured
Cc1nc(/N=N/c2ccc(S(=O)(=O)O)cc2S(=O)(=O)O)c(COP(=O)(O)O)c(C=O)c1O	240 nM	1600 nM	99 nM	16600 nM				IC50 (P2X purinoceptor 4 [1]): > 500000 nM; IC50 (P2X purinoceptor 6 [2]): > 500000 nM; IC50 (P2X purinoceptor 4 [3]): 2600 nM; IC50 (P2X purinoceptor 6 [5]): 2000 nM
Cc1ncc(COP(=O)(O)O)c(COP(=O)(O)O)c1O								Inhibition activity [6]: inactive; IA [7]: inactive
Cc1nc(/N=N/c2cc(C(=O)O)ccc2C(=O)O)c(CP(=O)(O)O)c(C=O)c1O	330 nM	486 nM	37 nM					
Cc1nc(/N=N/c2cc(S(=O)(=O)O)ccc2Cl)c(CP(=O)(O)O)c(C=O)c1O					-8%	40%	-5%	
Cc1nc(/N=N/c2ccccc2)c(COP(=O)(O)O)c(C=O)c1O	480 nM	1200 nM	42 nM					IC50 (P2Y purinoceptor 1 [11]): 54000 nM
Cc1nc(/N=N/c2cc(S(=O)(=O)O)ccc2S(=O)(=O)O)c(CP(=O)(O)O)c(C=O)c1O	340 nM	1100 nM	12 nM	46000 nM	28%	100%	51%	
Cc1nc(/N=N/c2ccc(C(=O)O)cc2)c(CCP(=O)(O)O)c(C=O)c1O	145 nM	2400 nM	20 nM	100000 nM				
CNc1ncnc2c1ncn2[C@H]1C[C@H](OP(=O)(O)O)[C@@H](COP(=O)(O)O)O1					24%	100%	37%	
Cc1nc(/N=N/c2cc(CP(=O)(O)O)cc(CP(=O)(O)O)c2)c(CP(=O)(O)O)c(C=O)c1O	25 nM	280 nM	11 nM	14500 nM	-5%	84%	0%	
Cc1nc(/N=N/c2cc(S(=O)(=O)O)ccc2Cl)c2c(c1O)COP(=O)(O)OC2								inhibition [12]: 43%
Cc1nc(/N=N/c2cc(S(=O)(=O)O)ccc2S(=O)(=O)O)c(COP(=O)(O)O)c(COP(=O)(O)O)c1O				100000 nM	-7%	15%	-1%	inhibition [12]: 27%

Source: ChEMBL document CHEMBL1134335, “Structure-activity relationships of pyridoxal phosphate derivatives as potent and selective antagonists of P2X1 receptors” (J Med Chem, 2001)
